Active and inactive are the calls of the source. The rule behind the calls is not given here.

Data set [1] has as its system Mus musculus. Nature of the data set: Neurotoxicity in CF1 mouse at 100 mg/kg, ip after 0.5 hrs by rotarod test. It counts as toxicity, organism-based. On the set-up: dose 100 mg/kg, route intraperitoneal. To be noted: in vivo. In a few lines: (§1)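 Male albino CF#1 mice (18–25.5 g) dosed ip with compound suspended in 0.5% methylcellulose, 0.5 h or 4 h before testing; neurotoxicity assessed by rotarod, scored as number toxic/number tested.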
In general terms: Falling from the rotarod earlier than controls is read as motor impairment.

Data set [2] concerns Mus musculus. Briefly: Anticonvulsant activity in CF1 mouse assessed as inhibition of maximal electroshock-induced seizures at 30 mg/kg, ip after 4 hrs. The format is functional, organism-based. Further details: dose 30 mg/kg. In a few lines:
(§2)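 Male albino CF#1 mice (18–25.5 g), compound suspended in 0.5% methylcellulose, given ip 0.5 h or 4 h before test. Eyes treated with 0.5% tetracaine HCl in saline; corneal-type MES at 60 Hz, 50 mA for 0.2 s; protection scored as animals protected/tested.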
(Protection in the maximal electroshock model is a classic sign of anticonvulsant action.)

Data set [3] concerns Rattus norvegicus. Briefly: Anticonvulsant activity in Sprague-Dawley rat assessed as inhibition of maximal electroshock-induced seizures at 30 mg/kg, po after 2 hrs. Further details: dose 30 mg/kg. It counts as functional, organism-based. In a few lines: (§3)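 Male albino Sprague-Dawley rats (105–130 g) given a single oral 30 mg/kg dose suspended in 0.5% methylcellulose; MES (60 Hz, 150 mA, 0.2 s, tetracaine-anesthetized eyes) at 0.25, 0.5, 1, 2 and 4 h; 4 rats per time point; scored protected/tested.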

The subject of data set [4] is Mus musculus. Nature of the data set: Neurotoxicity in CF1 mouse assessed as ability to grasp rotarod at 300 mg/kg, ip after 4 hrs by rotarod test. It counts as toxicity, organism-based. Further details: dose 300 mg/kg, route intraperitoneal. To be noted: in vivo. In a few lines:
(§4)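 Male albino CF#1 mice (18–25.5 g), free access to food and water except during testing, under NINDS Anticonvulsant Screening Program procedures. Compounds were suspended in 0.5% methylcellulose and given ip. Neurotoxicity was scored by rotarod 0.5 h and 4 h after dosing, at screening doses of 30, 100 or 300 mg/kg. Results are reported as affected/tested animals.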

Data set [5] relates to Mus musculus. Nature of the data set: Anticonvulsant activity in CF1 mouse assessed as inhibition of maximal electroshock-induced seizures at 30 mg/kg, ip after 0.5 hrs. The format is functional, organism-based. On the set-up: dose 30 mg/kg. In a few lines: as §2
Data set [6] has as its system Mus musculus. Briefly: Neurotoxicity in CF1 mouse assessed as time to peak effect muscle spasms at 150 mg/kg, ip by rotarod test. Further details: dose 150 mg/kg, route intraperitoneal. It counts as toxicity, organism-based, Muscle tissue. To be noted: in vivo.
Data set [7] relates to Mus musculus. Briefly: Anticonvulsant activity in CF1 mouse assessed as time to peak effect for inhibition of maximal electroshock-induced seizures at 35 mg/kg, ip after 2 hrs. It counts as functional, organism-based. Further details: dose 35 mg/kg.
Data set [8] can be described thus: Therapeutic index, ratio of TD50 for Sprague-Dawley rat to ED50 for Sprague-Dawley rat. In a few lines: (§5)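 Ratio of TD50 to ED50, both from ip dosing at the time of peak effect, with groups of at least 8 per dose and Finney probit analysis. […] Toxicity was read by rotarod in mice and by positional sense, gait and stance in rats.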
Data set [9] concerns Mus musculus. Nature of the data set: Neurotoxicity in CF1 mouse at 30 mg/kg, ip after 4 hrs by rotarod test. On the set-up: dose 30 mg/kg, route intraperitoneal. The format is toxicity, organism-based. To be noted: in vivo. An outline of the steps:
as §1

Data set [10] concerns Rattus norvegicus. Nature of the data set: Anticonvulsant activity in Sprague-Dawley rat assessed as inhibition of maximal electroshock-induced seizures at 30 mg/kg, po after 0.25 hrs. The format is functional, organism-based. Further details: dose 30 mg/kg. In a few lines: as §3
Data set [11] concerns Mus musculus. Briefly: Neurotoxicity in CF1 mouse assessed as mortality at 300 mg/kg, ip after 4 hrs by rotarod test. The format is toxicity, organism-based. On the set-up: dose 300 mg/kg, route intraperitoneal. To be noted: in vivo. An outline of the steps:
as §4

The nature of data set [12]: Therapeutic index, ratio of TD50 for CF1 mouse to ED50 for CF1 mouse. An outline of the steps: as §5
The test system of data set [13] is Mus musculus. Nature of the data set: Neurotoxicity in CF1 mouse assessed as time to peak effect at 150 mg/kg, ip after 1 to 2 hrs by rotarod test. On the set-up: dose 150 mg/kg, route intraperitoneal. The format is toxicity, organism-based. To be noted: in vivo.
The subject of data set [14] is Mus musculus. Nature of the data set: Anticonvulsant activity in ip dosed CF1 mouse assessed as inhibition of maximal electroshock-induced seizures after 0.5 hrs. It counts as functional.
The test system of data set [15] is Rattus norvegicus. Briefly: Neurotoxicity in Sprague-Dawley rat at 30 mg/kg, po after 4 hrs by rotarod test. Further details: dose 30 mg/kg, route oral. To be noted: in vivo. The format is toxicity, organism-based.

By ED50 is commonly meant the dose that gives a 50% effect, or the effect in half of the subjects. Turning to `CC(C)CC(=O)OC(Cn1ccnc1)c1ccc2ccccc2c1` (stereo not given), the Activity entry is given as “Non-toxic” in [1]; “Toxic” in [4]; “Non-toxic” in data set [9]; “Toxic” in data set [11]; “Not Active” in [13]; “Non-toxic” in [15]. The inhibition result in [2], in [3], in [5] and in data set [10] was “inactive” in each case. Further, the Time in [6] is 0.25 h. For the same compound, the result in data set [7] was inactive. Further, the selectivity ratio came to 2.76 in data set [8] and 3.22 in data set [12]. The ED50 in [14] worked out at 38.5 mg/kg.

For the origin of these results see ChEMBL document CHEMBL1156239, “Synthesis, anticonvulsant and antimicrobial activities of some new 2-acetylnaphthalene derivatives” (Bioorg Med Chem, 2010).
